Activity calls are given as the source filed them. The calls are words filed in the database; no cut-off is given here.
Assays:
[1] = Cytotoxicity against human HepG2 cells after 4 hrs by Alamar Blue assay; format: cell-based; details: read-out: LD50
Tubulin (Homo sapiens) = Tubulin (Homo sapiens) (UniProt P68371+Q9H4B7+P0DPH7+P68366+Q13509+Q71U36+P04350+Q3ZCM7+P07437+P68363+Q9BQE3+Q6PEY2+Q13885+Q9BVA1+Q9BUF5); experiment: Inhibition of tubulin polymerization in human DU145 cells at 10 to 50 nM pretreated with paclitaxel for 24 hrs followed by compound treatment for 4 hrs by Western blotting analysis; format: cell-based; details: DU-145
Procedure, shortened: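 DU145 cells were plated at 1.0×10⁴/well and treated for 24 h. Alternatively, cells were pretreated with paclitaxel for 24 h, then exposed to compound for 4 h. Cells were lysed in hypotonic buffer (1 mM MgCl₂, 2 mM EGTA, Tris pH 6.6, 0.5% NP40, protease inhibitors) and spun 10 min at 14,000 rpm. Pellet (polymerized) and supernatant (soluble) fractions were blotted for α-tubulin.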

2008 = experiment: Resistance factor, ratio of GI50 for paclitaxel-resistant human 2008/17/4 cells to GI50 for human 2008 cells; format: functional
Plasma = experiment: Plasma protein binding in rat at 10 to 50 uM by equilibrium dialysis; format: ADME, cell-free
Mus musculus [2] = experiment: Oral bioavailability in ICR mouse at 5 mg/kg by LC-MS/MS analysis; format: ADME, organism-based; details: in vivo
Procedure, shortened: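 Male ICR mice, 6–8 weeks old (N=3 per group), with a carotid artery cannula implanted one day before dosing. Dosed at 5 mg/kg in NMP:PEG300:water (1:4:5) as an IV bolus or by oral gavage. Blood drawn at 2–360 min; plasma protein-precipitated with acetonitrile containing internal standard, assayed by LC/MS/MS; noncompartmental analysis.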

[3] = Cytotoxicity against human U87 cells after 96 hrs by sulforhodamine B assay; format: functional, cell-based, U-87MG ATCC; details: U-87 MG
Mus musculus [4] = experiment: Elimination half life in ICR mouse at 5 mg/kg, iv by LC-MS/MS analysis; format: ADME, organism-based; set-up: dose 5 mg/kg, route intravenous; details: in vivo
Procedure, shortened: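 Male ICR mice, 6–8 weeks old, N=3 per group. Single 5 mg/kg dose in NMP:PEG300:water (1:4:5 v/v), given as IV bolus or oral gavage. Serial arterial blood was drawn through a carotid cannula at 2–360 min. Plasma was protein-precipitated with acetonitrile containing internal standard and assayed by LC/MS/MS. Parameters were derived by noncompartmental analysis.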

DU-145 = experiment: Cell cycle arrest in human DU145 cells assessed as accumulation at G2/M phase after 24 hrs by propidium iodide staining-based FACS flow cytometric analysis; format: functional
Procedure, shortened: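 DU145 cells were plated at 1.0×10⁶ per dish in DMEM/10% FBS and treated 24 h later with increasing concentrations. After 24 h, attached and floating cells were pooled and fixed in ice-cold 70% ethanol for at least 24 h. Cells were stained with propidium iodide (50 μg/mL) plus RNase A for 30 min at 37 °C, then read on a FACScan with cell-cycle modelling.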

[5] = Growth inhibition of multidrug-resistant human MES-SA/Dx5 cells; format: functional

## COc1cc(OC)c(/C=C/S(=O)(=O)Nc2ccc(OC)c(N)c2)c(OC)c1
[1]
  CC50 at 4 h: > 1000 µM
Tubulin (Homo sapiens)
  inhibition: Active
2008
  RatioGI50: 1
Plasma
  PPB: 99.73%
Mus musculus [2]
  F: 34%
[3]
  IC50: 0.009 µM
Mus musculus [4]
  beta t1/2: 1.7 h
DU-145
  Activity: Dose-dependent effect
[5]
  GI50: 0.01 µM
